The source of these data is ChEMBL document CHEMBL1145782, “Systematic development of high affinity bis(ammonio)alkane-type allosteric enhancers of muscarinic ligand binding” (J Med Chem, 2003).

Structures are written as SMILES.

In assay [1] the target is T1, Muscarinic acetylcholine receptor M2 (Sus scrofa) (UniProt P06199).
T1 sequence (whole entry): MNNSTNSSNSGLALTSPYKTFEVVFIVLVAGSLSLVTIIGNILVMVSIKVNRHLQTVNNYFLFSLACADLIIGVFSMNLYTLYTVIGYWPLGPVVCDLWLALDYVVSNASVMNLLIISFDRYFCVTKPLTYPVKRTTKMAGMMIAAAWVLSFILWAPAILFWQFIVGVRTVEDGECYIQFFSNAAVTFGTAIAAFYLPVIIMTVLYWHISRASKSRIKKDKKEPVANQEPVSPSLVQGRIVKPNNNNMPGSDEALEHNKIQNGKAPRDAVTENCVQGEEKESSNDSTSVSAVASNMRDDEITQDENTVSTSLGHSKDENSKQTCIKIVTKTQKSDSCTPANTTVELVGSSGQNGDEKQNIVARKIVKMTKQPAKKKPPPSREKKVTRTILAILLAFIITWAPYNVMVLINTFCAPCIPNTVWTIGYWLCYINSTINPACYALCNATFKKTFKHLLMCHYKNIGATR
The experiment in a line: Cooperativity factor pAlpha at porcine heart ventricle muscarinic acetylcholine receptor M2. The method, boiled down: (§1)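 Pig heart ventricle homogenates in 2.7 mM MgHPO4, 45 mM Tris-HCl, pH 7.3, 37 °C; [3H]NMS 0.20 nM with increasing test compound concentrations; incubation 180–530 min, calculated to reach equilibrium. Nonspecific binding with 1 μM atropine; bound label separated by rapid vacuum filtration onto glass filters and counted by liquid scintillation. Affinities for free and NMS-occupied receptor derived from binding curves.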

For assay [2], the target named is T1, Muscarinic acetylcholine receptor M2 (Sus scrofa). The experiment in a line: Binding affinity for [3H]NMS-occupied muscarinic acetylcholine receptor M2 from porcine heart ventricle. The method, boiled down: as §1
Assay [3] has the same target. The experiment in a line: Tested for binding of [3H]N-methylscopolamine ([3H]NMS) at porcine heart ventricle muscarinic acetylcholine receptor M2 expressed as -logKa. The method, boiled down:
as §1

Assay [4] addresses T2, Muscarinic acetylcholine receptor M2 (Sus scrofa, UniProt P06199).
T2 sequence (P06199 whole entry): T1 sequence (whole entry)
The experiment in a line: Effective concentration required to inhibit dissociation of [3H]NMS from porcine heart ventricles muscarinic acetylcholine receptor M2. The method, boiled down: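 [3H]NMS dissociation in pig heart ventricle homogenates, Mg/Tris buffer pH 7.3, 37 °C. Membranes equilibrated 30 min with 0.2 nM [3H]NMS, then 1 μM atropine added alone or with various test compound concentrations. Either complete time courses over 120 min or two-point measurement (0 and 10 min); monoexponential apparent k-1 by nonlinear regression; filtration and scintillation counting.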

`C[N+](C)(CCCCCC[N+](C)(C)CCCN1C(=O)c2cc3ccccc3cc2C1=O)CCCN1C(=O)c2cc3ccccc3cc2C1=O` yielded a pAlpha in assay [1] of -0.85. The p alphaKa in assay [2] was 6.77. The -logKa in assay [3] amounted to 7.62. For the same molecule, the EC50 in assay [4] is 204 nM.

Consider `Cc1ccc2c(c1)C(=O)N(CCC[N+](C)(C)CCCCCC[N+](C)(C)CCCN1C(=O)c3ccccc3C1=O)C2=O`, for which, in assay [1], the pAlpha is -0.31. Further, the p alphaKa in assay [2] stood at 6.42. This molecule also returned a -logKa in assay [3] of 6.73. The molecule also had an EC50 in assay [4] of 324 nM.

`CC(C)(C)c1ccc2c(c1)C(=O)N(CCC[N+](C)(C)CCCCCC[N+](C)(C)CCCN1C(=O)c3ccc(C(C)(C)C)cc3C1=O)C2=O` returned a pAlpha in assay [1] of -0.89. Further, in assay [2], the p alphaKa came to 6.49. In addition, the -logKa in assay [3] turned out to be 7.38. In assay [4], this molecule had an EC50 of 302 nM.

Molecule `CC(C)(C)c1ccc2c(c1)C(=O)N(CCC[N+](C)(C)CCCCCC[N+](C)(C)CCCN1C(=O)c3ccccc3C1=O)C2=O` registered a pAlpha in assay [1] of -0.81. This molecule displayed a p alphaKa in assay [2] of 6.43. Also, the -logKa in assay [3] was 7.25. In assay [4], the EC50 is 309 nM.

Molecule `C[N+](C)(CCCCCC[N+](C)(C)CCCN1C(=O)c2cc(Cl)c(Cl)cc2C1=O)CCCN1C(=O)c2ccccc2C1=O` returned a pAlpha in assay [1] of -0.17. The molecule further had a p alphaKa in assay [2] of 6.9. The molecule further showed a -logKa in assay [3] of 7.08. Also, in assay [4], the midpoint of the response, the EC50, lay at 115 nM.

`Cc1ccc2c(c1)C(=O)N(CC(C)(C)C[N+](C)(C)CCCCCC[N+](C)(C)CC(C)(C)CN1C(=O)c3ccc(C)cc3C1=O)C2=O` displayed a pAlpha in assay [1] of 0.17. In assay [2], this molecule returned a p alphaKa of 7.38. The -logKa in assay [3] came to 7.21. In assay [4], this molecule had an EC50 of 46.8 nM.

On to `C[N+](C)(CCCCCC[N+](C)(C)CCCN1C(=O)C2C3c4ccccc4C(c4ccccc43)C2C1=O)CCCN1C(=O)C2C3c4ccccc4C(c4ccccc43)C2C1=O` (centres undefined), for which the pAlpha in assay [1] was -1.38. The p alphaKa in assay [2] was 6.74. In assay [3], this molecule displayed a -logKa of 8.12. In assay [4], this molecule had an EC50 of 398 nM.

In assay [1], `C[N+](C)(CCCCCC[N+](C)(C)CCCN1C(=O)c2cccc3cccc(c23)C1=O)CCCN1C(=O)c2ccccc2C1=O` showed a pAlpha of -0.2. In assay [2], this molecule came in with a p alphaKa of 7.04. Besides, in assay [3], the -logKa came out at 7.24. Besides, in assay [4], the response was half-maximal at 115 nM (EC50).

Turning to `CC(C)(CN1C(=O)c2cccc3cccc(c23)C1=O)C[N+](C)(C)CCCCCC[N+](C)(C)CCCN1C(=O)c2cccc3cccc(c23)C1=O`, the pAlpha in assay [1] was 0.17. For the same molecule, the p alphaKa in assay [2] stood at 8.24. This molecule returned a -logKa in assay [3] of 8.07. The same molecule showed a 50% effective concentration (EC50) in assay [4] of 7.76 nM.

Take `Cc1ccc2c(c1)C(=O)N(CCC[N+](C)(C)CCCCCC[N+](C)(C)CCCN1C(=O)c3cccc4cccc(c34)C1=O)C2=O`: in assay [1], the pAlpha was -0.22. In assay [2], the p alphaKa turned out to be 7.79. The molecule also returned a -logKa in assay [3] of 8.01. In assay [4], this molecule had an EC50 of 25.1 nM.

`C[N+](C)(CCCCCC[N+](C)(C)CCCN1C(=O)c2cccc3cccc(c23)C1=O)CCCN1C(=O)c2cccc3cccc(c23)C1=O` came in with a pAlpha in assay [1] of -0.28. In assay [2], this molecule registered a p alphaKa of 7.83. The -logKa in assay [3] was determined as 8.11. The response in assay [4] was half-maximal at 13.8 nM (EC50).

In assay [1], `Cc1ccc2c(c1)C(=O)N(CCC[N+](C)(C)CCCCCC[N+](C)(C)CCCN1C(=O)c3ccc(C)cc3C1=O)C2=O` had a pAlpha of -0.33. Moreover, in assay [2], the p alphaKa worked out at 6.75. The same molecule had a -logKa in assay [3] of 7.08. The molecule also gave an EC50 in assay [4] of 170 nM.

Regarding `Cc1ccc2c(c1)C(=O)N(CCC[N+](C)(C)CCCCCC[N+](C)(C)CC(C)(C)CN1C(=O)c3cccc4cccc(c34)C1=O)C2=O`, the pAlpha in assay [1] worked out at 0.32. This molecule also displayed a p alphaKa in assay [2] of 8.23. In assay [3], the -logKa was determined as 7.9. The molecule also had an EC50 in assay [4] of 7.59 nM.

In assay [1], `Cc1ccc2c(c1)C(=O)N(CC(C)(C)C[N+](C)(C)CCCCCC[N+](C)(C)CC(C)(C)CN1C(=O)c3ccccc3C1=O)C2=O` registered a pAlpha of 0.17. The molecule further returned a p alphaKa in assay [2] of 6.9. Further, the -logKa in assay [3] is 6.73. In assay [4], the EC50 was 120 nM.

Regarding `Cc1ccc2c(c1)C(=O)N(CCC[N+](C)(C)CCCCCC[N+](C)(C)CC(C)(C)CN1C(=O)c3ccccc3C1=O)C2=O`, the pAlpha in assay [1] is -0.13. For the same molecule, the p alphaKa in assay [2] is 7.07. Moreover, the -logKa in assay [3] turned out to be 7.2. Moreover, it took 70.8 nM to reach a half-maximal effect in assay [4] (EC50).

Consider `Cc1ccc2c(c1)C(=O)N(CC(C)(C)C[N+](C)(C)CCCCCC[N+](C)(C)CC(C)(C)CN1C(=O)c3cccc4cccc(c34)C1=O)C2=O`, for which, in assay [1], the pAlpha is 0.29. Besides, in assay [2], the p alphaKa turned out to be 8.19. The molecule also gave a -logKa in assay [3] of 7.9. In assay [4], this molecule showed a concentration giving a half-maximal response (EC50) of 14.1 nM.

In the case of `CC(C)(CN1C(=O)c2ccccc2C1=O)C[N+](C)(C)CCCCCC[N+](C)(C)CC(C)(C)CN1C(=O)c2cccc3cccc(c23)C1=O`, the pAlpha in assay [1] came out at 0.56. In addition, the p alphaKa in assay [2] turned out to be 7.97. This molecule also displayed a -logKa in assay [3] of 7.41. It took 18.6 nM to reach a half-maximal effect in assay [4] (EC50).

`C[N+](C)(CCCCCC[N+](C)(C)CCCN1C(=O)c2cc(F)c(F)cc2C1=O)CCCN1C(=O)c2cc(F)c(F)cc2C1=O` returned a pAlpha in assay [1] of -0.39. In assay [2], this molecule came in with a p alphaKa of 6.08. Further, the -logKa in assay [3] is 6.47. The EC50 in assay [4] was 741 nM.

In turn, `C[N+](C)(CCCCCC[N+](C)(C)CCCN1C(=O)c2ccc(C(F)(F)F)cc2C1=O)CCCN1C(=O)c2ccc(C(F)(F)F)cc2C1=O` came in with a pAlpha in assay [1] of -0.22. In assay [2], the p alphaKa is 6.15. Also, in assay [3], the -logKa came out at 6.37. In assay [4], this molecule had an EC50 of 447 nM.

The molecule `C[N+](C)(CCCCCC[N+](C)(C)CCCN1C(=O)c2ccc(C(F)(F)F)cc2C1=O)CCCN1C(=O)c2ccccc2C1=O` yielded a pAlpha in assay [1] of -0.21. In addition, in assay [2], the p alphaKa was 6.12. This molecule returned a -logKa in assay [3] of 6.32. The molecule also showed an EC50 in assay [4] of 501 nM.

As to `C[N+](C)(CCCCCC[N+](C)(C)CCCN1C(=O)c2cc3ccccc3cc2C1=O)CCCN1C(=O)c2ccccc2C1=O`, the pAlpha in assay [1] was -0.47. Besides, the p alphaKa in assay [2] stood at 6.8. This molecule gave a -logKa in assay [3] of 7.27. The EC50 in assay [4] was 145 nM.

`Cc1ccc2c(c1)C(=O)N(CC(C)(C)C[N+](C)(C)CCCCCC[N+](C)(C)CCCN1C(=O)c3ccccc3C1=O)C2=O` came in with a pAlpha in assay [1] of 0.19. The molecule further came in with a p alphaKa in assay [2] of 7.45. The molecule further returned a -logKa in assay [3] of 7.26. In assay [4], this molecule showed an EC50 of 55 nM.

In the case of `CC(C)(CN1C(=O)c2cccc3cccc(c23)C1=O)C[N+](C)(C)CCCCCC[N+](C)(C)CCCN1C(=O)c2ccccc2C1=O` [NAPHMETHONIUM], the pAlpha in assay [1] came to 0.37. In assay [2], this molecule showed a p alphaKa of 8.66. Further, the -logKa in assay [3] was 8.29. Further, the EC50 in assay [4] was 4.37 nM.

In the case of `C[N+](C)(CCCCCC[N+](C)(C)CCCN1C(=O)c2nccnc2C1=O)CCCN1C(=O)c2nccnc2C1=O`, the pAlpha in assay [1] was -0.44. The same molecule gave a p alphaKa in assay [2] of 5. In assay [3], this molecule came in with a -logKa of 5.44. Also, the EC50 in assay [4] was 6310 nM.

`CC(C)(CN1C(=O)c2ccccc2C1=O)C[N+](C)(C)CCCCCC[N+](C)(C)CCCN1C(=O)c2ccccc2C1=O`: the pAlpha in assay [1] was -0.04. In assay [2], this molecule yielded a p alphaKa of 6.86. Further, the -logKa in assay [3] came out at 6.9. For the same molecule, in assay [4], the EC50 was 135 nM.

Consider `C[N+](C)(CCCCCC[N+](C)(C)CCCN1C(=O)c2cc(F)c(F)cc2C1=O)CCCN1C(=O)c2ccccc2C1=O`, for which the pAlpha in assay [1] is -0.37. The molecule also displayed a p alphaKa in assay [2] of 6.31. This molecule also gave a -logKa in assay [3] of 6.68. In assay [4], this molecule gave an EC50 of 457 nM.
